Source: PubChem (several laboratories)
ABCB6 inh 2 = ABCB6 transporter inhibitors, primary screen, K562-ABCB6 cells, flow cytometry, MLPCN library. 360,000 compounds, 0.19% hits. K562-ABCB6 porphyrin accumulation, 1 h; active compounds read low. fluorescence ratio to DMSO, % at 10 µM;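 active = fluorescence ratio to DMSO below 75%, the collection mean minus 3 SD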;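 note: signal is porphyrin accumulated inside mitochondria; 100% equals median channel fluorescence of DMSO control wells; lower ratio means ABCB6 inhibition with less porphyrin fluorescence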
CHT PAM = CHT positive allosteric modulators, primary screen, cell-based, membrane potential dye, choline EC20; CHT-expressing cells; active compounds read high; LV-AA mutant CHT in HEK293 cells; B-score at 10 µM; 310,000 compounds, 0.49% hits; High affinity choline transporter 1 (Homo sapiens), Q9GZV3;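 active = initial fluorescence not abnormally high and integrated response B-score, plate-corrected, over 3 SD above library mean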
Target sequence (Q9GZV3 whole entry, looked up): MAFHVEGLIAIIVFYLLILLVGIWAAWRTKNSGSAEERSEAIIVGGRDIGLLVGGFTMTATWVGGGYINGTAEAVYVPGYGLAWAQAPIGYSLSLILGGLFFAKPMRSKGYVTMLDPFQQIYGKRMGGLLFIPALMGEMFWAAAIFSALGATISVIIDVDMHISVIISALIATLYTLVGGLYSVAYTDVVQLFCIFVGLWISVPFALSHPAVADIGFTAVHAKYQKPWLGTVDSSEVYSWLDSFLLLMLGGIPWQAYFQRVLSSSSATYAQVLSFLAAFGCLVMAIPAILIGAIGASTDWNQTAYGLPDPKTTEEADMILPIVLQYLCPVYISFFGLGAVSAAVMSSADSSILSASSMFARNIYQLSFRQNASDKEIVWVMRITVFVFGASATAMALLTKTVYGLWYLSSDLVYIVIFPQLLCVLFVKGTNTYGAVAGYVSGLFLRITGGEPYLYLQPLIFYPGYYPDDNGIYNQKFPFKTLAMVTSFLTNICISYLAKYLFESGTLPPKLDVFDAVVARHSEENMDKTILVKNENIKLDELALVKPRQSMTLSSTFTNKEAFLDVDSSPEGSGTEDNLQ
CHT block = inhibitors of human choline transporter CHT; High affinity choline transporter 1 (Homo sapiens), Q9GZV3; CHT-expressing cells, membrane potential dye, choline response; active compounds read low; B-score at 10 µM; 310,000 compounds, 0.86% hits; AID 488975, 2010;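 active = B-score over 3 SD under the library average, and starting fluorescence ratio not unusually high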;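 note: choline stimulus applied at its EC90 after an EC20 pre-addition; B-score computed on integrated fluorescence ratio after choline addition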
TNAP inh no acc = human TNAP enzyme inhibitors, primary screen, biochemical, luminescent, no phosphate acceptor, uHTS; AID 1012, 2008; 200,000 compounds, 0.26% hits; inhibition, % at 20 µM; Alkaline phosphatase, tissue-nonspecific isozyme (Homo sapiens), P05186; purified TNAP, CDP-star luminescence, 30 min;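 active = tissue-nonspecific alkaline phosphatase inhibition above about 50% at 20 µM in the single-dose screen, limit read from the data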;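 note: 0% = DMSO negative control and 100% = EDTA positive control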
TNAP act hiacc = TNAP activators at high phosphate acceptor level, primary screen, biochemical, luminescence, uHTS. purified TNAP, CDP-star luminescence, 1 M DEA, 30 min; active compounds read high; 0 = EDTA background, 1 = DMSO-only activity. AID 1136, 2008. Alkaline phosphatase, tissue-nonspecific isozyme (Homo sapiens), P05186. activation factor at 20 µM. 200,000 tested, under 10 active;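 active = activation factor at least 2 at 20 µM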
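Test system – human TNAP · Doses – 20 µM single point · Incubation – 30 min, room temperature · Signal – luminescent substrate turnover signal · Read-out basis – activation factor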
TNAP inh hiacc = human TNAP enzyme inhibitors, primary screen, biochemical, luminescent, high phosphate acceptor level, uHTS | Alkaline phosphatase, tissue-nonspecific isozyme (Homo sapiens), P05186 | 200,000 compounds, 0.03% hits | purified TNAP, CDP-star luminescence, 1 M DEA | inhibition, % at 20 µM;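 active = over 50% inhibition of tissue-nonspecific alkaline phosphatase at 20 µM in the single-dose screen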;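 note: plate controls were DMSO wells for no effect and EDTA-quenched wells as full inhibition for full effect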
CHT block conf = CHT inhibitors, confirmation, cell-based, membrane potential dye, duplicate; shares compounds with CHT block; CHT activity remaining % of control (active compounds read low), % at 10 µM; AID 493221, 2011; 2,400 compounds, 70% hits; CHT-expressing cells, choline membrane potential dye; LV-to-AA substituted CHT, HEK293 cells;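 active = choline transporter activity left, mean of duplicates at 10 µM, below buffer-only control mean minus 3 SD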;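 note: depolarization triggered by choline at its EC90 following an EC20 pre-addition; 0% = hemicholinium-3 full block and 100% = buffer-only control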
HEK293 CHT ctr = membrane potential effects in parental HEK293, counter-screen for CHT inhibitor project, cell-based, membrane potential dye; choline response; active = decrease or increase beyond buffer ±3SD; membrane potential ratio readout (active if shifted either direction beyond buffer ±3SD; no single direction) at 10 µM; 2,400 compounds, 4% hits; AID 493222, 2011; shares compounds with CHT block;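 note: parental cells lack the transporter so any hit is non-specific; ratio is peak minus trough fluorescence over baseline after EC90 choline challenge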
Numbers without * were called inactive; i = inactive; / = no result shown. A selection: hits, their analogues and other compounds. The true share with any hit is near 1.4%.

SMILES	ABCB6 inh 2	CHT PAM	CHT block	TNAP inh no acc	TNAP act hiacc	TNAP inh hiacc	CHT block conf	HEK293 CHT ctr
CCCCN1CCc2c1nc1ccc(Br)cc1c2N	96	i	-5.6*	-8	0.9	7	51%*	i
COC(=O)CCCCCN1C(=O)NC(C2CC2)C(C(=O)OCc2ccccc2)=C1C (configuration not stated)	101	i	-5.4*	/	/	/	65%*	i
Cc1cc(-n2ccnc2)n2c(nc3ccccc32)c1C#N	109	i	i	-18	1	-3	/	/
O=C1CN(S(=O)(=O)c2cccc(Br)c2)CCN1	104	/	/	/	/	/	/	/
COc1cc(C(=O)NC(=S)NNC(=O)[C@H]2C[C@@H]2c2ccccc2)cc(OC)c1OC	111	i	-5.9*	/	/	/	48%*	i
COc1ccc2c(c1)c1ncn(CCN3CCCCC3)c(=O)c1n2C	111	i	i	-7	1.1	-9	/	/
c1ccc(C[C@H]2CNCCN2CC2(c3ccccc3)CC2)cc1	98	i	i	/	/	/	/	/
Cc1cc(NC(=O)c2c(C)noc2C)no1	96	i	i	/	/	/	/	/
CC(C)(C)NCC(O)Cn1cc(C=O)c2ccccc21 (configuration not stated)	101	i	-5.7*	-1	1	1	50%*	i
CN(C)C1(CNC(=O)C2CCN(S(=O)(=O)c3c(Cl)cccc3Cl)CC2)CCCCC1	96	i	i	/	/	/	/	/
Cc1ccccc1OCCC(=O)OCC(=O)c1c(N)n(CC(C)C)c(=O)n(C)c1=O	94	i	-6.6*	/	/	/	58%*	i
COc1ccc(CNCCC2(Cc3ccccc3)CC(C)N(C)CC2C)cc1OC (configuration not stated)	95	i	i	-8	1	-2	/	/
O=C(c1ccc(S(=O)(=O)N2CCCCC2)cc1)N(c1ccccn1)C1CCCCC1	100	i	i	/	/	/	/	/
N#C/C(=C\c1ccc(O)c(Br)c1)C(=O)NCc1ccccc1	93	i	-6.4*	0	1	3	64%*	i
COc1ccc(C(=O)N2CCN(Cc3ccccc3C(F)(F)F)CC2)cc1	105	i	i	/	/	/	/	/
CCCCCCCCCCCCN1[C@@H](CC(C)=O)c2cc(C(F)(F)F)ccc2S1(=O)=O	90	i	i	/	/	/	/	/
CCCCCc1cc(=O)oc2c(C(CCN3CCCCC3)c3cc(OC)c(OC)c(OC)c3)c(OC)cc(OC)c12 (configuration not stated)	99	i	-6.1*	/	/	/	51%*	i
Cc1nn2c(N3CCN(C)CC3)c3c(nc2c1-c1ccccc1)CCCC3	98	i	-9.6*	/	/	/	32%*	i
O=S(=O)(Cc1ccccc1)C(c1ccccc1)S(=O)(=O)Cc1ccccc1	93	/	/	/	/	/	/	/
CCc1c(C)c(C#N)c2nc3ccccc3n2c1NCCCN(C)C	101	/	/	/	/	/	/	/
Cc1ccc(S(=O)(=O)Nc2cc(C(=O)NCCN3CCCC3)ccc2N2CCCCC2)cc1	102	i	-8.6*	-4	1	-5	23%*	3.8*
Cc1nnc(C)c2c(C)n(-c3ccc(Cl)c(N)c3)c(C)c12	96	i	i	/	/	/	/	/
N#C/C(=N\Nc1cccc(Cl)c1)C(=O)c1ccccc1	91	i	-5.2*	4	1	0	66%*	i
CCOCCn1c(CN2CCN(c3ccc(F)cc3)CC2)nc2c1c(=O)n(C)c(=O)n2C	92	i	-17*	22	1	3	10%*	i
O=C(C1CCCN(c2ncnc3c2nc2n3CCCCC2)C1)N1CCN(c2ccccc2)CC1 (configuration not stated)	100	i	-6.4*	/	/	/	15%*	i
SMILES	ABCB6 inh 2	CHT PAM	CHT block	TNAP inh no acc	TNAP act hiacc	TNAP inh hiacc	CHT block conf	HEK293 CHT ctr
CC1CCC(NC(=O)c2cccc(S(=O)(=O)N3CCN(C)CC3)c2)CC1 (configuration not stated)	102	i	-13*	/	/	/	9.1%*	i
CCC(=O)NC(Nc1sc2c(c1C(=O)OC)CCCC2)(C(F)(F)F)C(F)(F)F	95	i	i	-11	1.1	-6	/	/
Cc1ccc(S(=O)(=O)N2CCN(C(=O)Cn3c(=O)cnc4ccccc43)CC2)cc1	111	/	/	/	/	/	/	/
Cc1ccc(NC(=O)CN2C(=O)c3ccccc3S2(=O)=O)c(C)c1	104	i	i	/	/	/	/	/
Clc1cccc(-c2csc(Nc3cccnc3)n2)c1	95	i	i	/	/	/	/	/
N#C/C(=N\Nc1ccc(Cl)cc1)C(N)=S	90	i	-8.1*	/	/	/	39%*	i
COc1cc(OC)cc(C(=O)OCC(=O)NC(C)CCc2ccccc2)c1 (configuration not stated)	91	i	i	/	/	/	/	/
CN(Cc1nc(-c2ccncc2)no1)S(=O)(=O)c1ccc(Br)cc1	93	i	-8*	-8	1	-1	i	i
COc1ccc(CN(C)c2ncnc3sccc23)c(OC)c1OC	95	i	i	/	/	/	65%*	i
Cn1c(-c2ccccc2)c(C(=O)CCl)c2ccccc21	105	/	/	-5	1	0	/	/
Cc1ccc([C@H]2C(C(=O)O)=CC[C@@H](c3ccc(C)cc3)N2S(=O)(=O)c2ccc(C)cc2)cc1	96	/	/	/	/	/	/	/
CC1CCN(CCNC(=O)C2CCCN(S(=O)(=O)c3cccc4nsnc34)C2)CC1 (configuration not stated)	105	i	-8.1*	/	/	/	18%*	i
O=C(Nc1ccc(S(=O)(=O)Nc2nccs2)cc1)c1c(F)c(F)c(F)c(F)c1F	99	i	-5*	/	/	/	35%*	i
